pIC50: −log10 of the molar value. ≈ marks a conversion by molar mass, not a printed value. Calls of active or inactive are those of the source. The calls are words filed in the database; no cut-off is given here.
Assays:
Staphylococcus aureus = experiment: Antibacterial activity against Staphylococcus aureus ATCC 6538 after 24 hrs by microbroth double dilution method; type: functional; conditions: ATCC 6538, 24 h
Outline: (§1)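 Microbroth double dilution in Mueller Hinton broth; compound stock 10 mg/mL in DMSO serially halved across rows. Wells inoculated with 10 μL culture at 10^6 cells/mL, incubated 37 °C for 24 h. Amikacin row as positive control, DMSO row as negative control. MIC taken as lowest concentration inhibiting bacterial growth.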

Artemia salina = experiment: Cytotoxicity in Brine shrimp assessed as nauplii mortality after 24 hrs; type: organism-based; conditions: in vivo
Outline: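 Artemia salina eggs hatched in aerated tap water with dried yeast at 18–20 °C under illumination for 48 h, and freshly hatched nauplii were used. Compounds in DMSO (0.01–1 mg) were added to 950 µL artificial seawater containing 10–20 nauplii, with 5% final DMSO. After 24 h under illumination at room temperature, dead and surviving nauplii were counted and statistically analysed.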

[1] = Cytotoxicity against human Fem-X cells assessed as cell survival after 72 hrs by MTT assay; type: functional, cell-based
Outline: (§2)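 Cells seeded (HeLa 2000, MDA-MB-453 3000, others 5000 per well), treated 24 h later (K562 after 2 h). Five double-diluted final concentrations, 200–12.5 μM, from 10 mM DMSO stocks, in RPMI-1640 with 10% FBS, pH 7.2, 72 h. MTT 4 h at 37 °C, SDS added, A570 read next day. Survival relative to medium control; IC50 from survival curves; triplicate; cisplatin positive control.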

Bacillus subtilis = experiment: Antibacterial activity against Bacillus subtilis ATCC 6633 after 24 hrs by microbroth double dilution method; type: functional; conditions: ATCC 6633, 24 h; outline: as §1
Saccharomyces cerevisiae = experiment: Antifungal activity against Saccharomyces cerevisiae ATCC 9763 after 24 hrs by microbroth double dilution method; type: functional; conditions: ATCC 9763, 24 h
Candida albicans = experiment: Antifungal activity against Candida albicans ATCC 10231 after 24 hrs by microbroth double dilution method; type: functional; conditions: ATCC 10231, 24 h
HeLa [2] = experiment: Induction of apoptosis in human HeLa cells assessed as accumulation at sub-G1 phase after 24 hrs in presence of caspase-3 inhibitor Z-DEVD-FMK using propidium iodide staining by flow cytometric analysis; type: functional, cell-based
Proteus hauseri = experiment: Antibacterial activity against Proteus hauseri ATCC 13315 after 24 hrs by microbroth double dilution method; type: functional; conditions: ATCC 13315, 24 h; outline: as §1
Clostridium sporogenes = experiment: Antibacterial activity against Clostridium sporogenes ATCC 19404 after 24 hrs by microbroth double dilution method; type: functional; conditions: ATCC 19404, 24 h; outline: as §1
Salmonella enterica = experiment: Antibacterial activity against Salmonella enterica ATCC 13076 after 24 hrs by microbroth double dilution method; type: functional; conditions: ATCC 13076, 24 h; outline: as §1
A549 = experiment: Cytotoxicity against human A549 cells assessed as cell survival after 72 hrs by MTT assay; type: functional, cell-based; conditions: A549, 72 h; outline: as §2
HeLa [3] = experiment: Cytotoxicity against human HeLa cells assessed as cell survival after 72 hrs by MTT assay; type: functional, cell-based; outline: as §2
Micrococcus flavus = experiment: Antibacterial activity against Micrococcus flavus ATCC 10240 after 24 hrs by microbroth double dilution method; type: functional; conditions: ATCC 10240, 24 h; outline: as §1
K562 = experiment: Cytotoxicity against human K562 cells assessed as cell survival after 72 hrs by MTT assay; type: functional, cell-based; conditions: K562, 72 h; outline: as §2
HeLa [4] = experiment: Cell cycle arrest in human HeLa cells assessed as accumulation at G2/M phase at 2 time IC50 after 24 hrs using propidium iodide staining by cytofluorometric analysis; type: functional, cell-based
Outline: (§3)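 Trypsinized, fixed in ice-cold 70% ethanol then held at −20 °C at least one week. Treated with RNase 100 µg/mL at 37 °C 30 min, stained with PI 40 µg/mL at least 30 min. Flow cytometry on ≥10,000 cells.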

MDA-MB-453 = experiment: Cytotoxicity against human MDA-MB-453 cells assessed as cell survival after 72 hrs by MTT assay; type: functional, cell-based; conditions: MDA-MB-453, 72 h; outline: as §2
HeLa [5] = experiment: Cell cycle arrest in human HeLa cells assessed as accumulation at G2/M phase at IC50 after 24 hrs using propidium iodide staining by cytofluorometric analysis; type: functional, cell-based; outline: as §3
Aspergillus brasiliensis = experiment: Antifungal activity against Aspergillus brasiliensis ATCC 16404 after 24 hrs by microbroth double dilution method; type: functional; conditions: ATCC 16404, 24 h
Kocuria rhizophila = experiment: Antibacterial activity against Kocuria rhizophila ATCC 9341 after 24 hrs by microbroth double dilution method; type: functional; conditions: ATCC 9341, 24 h; outline: as §1
Escherichia coli = experiment: Antibacterial activity against Escherichia coli ATCC 25922 after 24 hrs by microbroth double dilution method; type: functional; conditions: ATCC 25922, 24 h; outline: as §1
HeLa [6] = experiment: Induction of apoptosis in human HeLa cells assessed as accumulation at sub-G1 phase after 24 hrs in presence of caspase-8 inhibitor Z-IETD-FMK using propidium iodide staining by flow cytometric analysis; type: functional, cell-based
HeLa [7] = experiment: Induction of apoptosis in human HeLa cells assessed as accumulation at sub-G1 phase after 24 hrs using propidium iodide staining by flow cytometric analysis; type: functional, cell-based
Pseudomonas aeruginosa = experiment: Antibacterial activity against Pseudomonas aeruginosa ATCC 9027 after 24 hrs by microbroth double dilution method; type: functional; conditions: ATCC 9027, 24 h; outline: as §1
Micrococcus luteus = experiment: Antibacterial activity against Micrococcus luteus ATCC 4698 after 24 hrs by microbroth double dilution method; type: functional; conditions: ATCC 4698, 24 h; outline: as §1
HeLa [8] = experiment: Induction of apoptosis in human HeLa cells assessed as accumulation at sub-G1 phase after 24 hrs in presence of caspase-9 inhibitor Z-LEHD-FMK using propidium iodide staining by flow cytometric analysis; type: functional, cell-based
MRC5 [9] = experiment: Cytotoxicity against human MRC5 cells assessed as cell survival after 72 hrs by MTT assay; type: cell-based; conditions: MRC5, 72 h; outline: as §2
HeLa [10] = experiment: Cell cycle arrest in human HeLa cells assessed as reduction in G1 phase at IC50 after 24 hrs using propidium iodide staining by cytofluorometric analysis; type: functional, cell-based; outline: as §3
HeLa [11] = experiment: Cell cycle arrest in human HeLa cells assessed as accumulation at sub-G1 phase at IC50 after 24 hrs using propidium iodide staining by cytofluorometric analysis; type: functional, cell-based; outline: as §3
HeLa [12] = experiment: Cell cycle arrest in human HeLa cells assessed as reduction in G1 phase at 2 time IC50 after 24 hrs using propidium iodide staining by cytofluorometric analysis; type: functional, cell-based; outline: as §3
HeLa [13] = experiment: Cell cycle arrest in human HeLa cells assessed as accumulation at sub-G1 phase at 2 time IC50 after 24 hrs using propidium iodide staining by cytofluorometric analysis; type: functional, cell-based; outline: as §3
MRC5 [14] = experiment: Cytotoxicity against human MRC5 cells; type: cell-based

| Structure (SMILES) | MIC (Staphylococcus aureus) [µM] | LC50 (Artemia salina) [ppm] | pIC50 [1] | MIC (Bacillus subtilis) [µM] | MIC (Saccharomyces cerevisiae) [µM] | MIC (Candida albicans) [µM] | MIC (Proteus hauseri) [µM] | MIC (Clostridium sporogenes) [µM] | MIC (Salmonella enterica) [µM] | pIC50 (A549) | pIC50 (HeLa [3]) | MIC (Micrococcus flavus) [µM] | pIC50 (K562) | pIC50 (MDA-MB-453) | MIC (Aspergillus brasiliensis) [µM] | MIC (Kocuria rhizophila) [µM] | MIC (Escherichia coli) [µM] | MIC (Pseudomonas aeruginosa) [µM] | MIC (Micrococcus luteus) [µM] | pIC50 (MRC5 [9]) | also measured |
| --- | --- | --- | --- | --- | --- | --- | --- | --- | --- | --- | --- | --- | --- | --- | --- | --- | --- | --- | --- | --- | --- |
| CC1=CCC[C@H]2[C@](C)(CC3=CC(=O)C=C(NCCC(=O)O)C3=O)[C@@H](C)CC[C@]12C | 24.5 (≈ 9.8 µg/mL) | 84.3 | 4.69 | 393 (≈ 157 µg/mL) | 12.2 (≈ 4.89 µg/mL) | 195 (≈ 77.9 µg/mL) | 393 (≈ 157 µg/mL) | 393 (≈ 157 µg/mL) | 783 (≈ 313 µg/mL) | 4.57 | 5.05 | 783 (≈ 313 µg/mL) | 4.81 | 5.48 | 782 (≈ 313 µg/mL) | 393 (≈ 157 µg/mL) | 48.8 (≈ 19.5 µg/mL) | 783 (≈ 313 µg/mL) | 48.8 (≈ 19.5 µg/mL) | 4.09 | Activity (HeLa [2]): inactive; Activity (HeLa [4]): Active; Activity (HeLa [5]): Active; Activity (HeLa [6]): inactive; Activity (HeLa [7]): Active; Activity (HeLa [8]): inactive |
| CC1=CCC[C@H]2[C@](C)(CC3=CC(=O)C=C(N[C@@H](CC(C)C)C(=O)O)C3=O)[C@@H](C)CC[C@]12C | 5.55 (≈ 2.45 µg/mL) | 117 | 4.96 | 88.3 (≈ 39 µg/mL) | 176 (≈ 77.9 µg/mL) | < 5.54 | 44.2 (≈ 19.5 µg/mL) | 44.2 (≈ 19.5 µg/mL) | 88.3 (≈ 39 µg/mL) | 4.71 | 5.11 | 88.3 (≈ 39 µg/mL) | 4.95 | 4.96 | 1410 (≈ 624 µg/mL) | 709 (≈ 313 µg/mL) | 5.55 (≈ 2.45 µg/mL) | 88.3 (≈ 39 µg/mL) | 11.1 (≈ 4.9 µg/mL) | 4.13 | Activity (HeLa [10]): Active; Activity (HeLa [2]): inactive; Activity (HeLa [11]): Active; Activity (HeLa [12]): Active; Activity (HeLa [6]): inactive; Activity (HeLa [7]): Active; Activity (HeLa [8]): inactive; Activity (HeLa [13]): Active |
| CSCC[C@H](NC1=CC(=O)C=C(C[C@]2(C)[C@@H](C)CC[C@]3(C)C(C)=CCC[C@@H]23)C1=O)C(=O)O | 42.4 (≈ 19.5 µg/mL) | 147.7 | 4.71 | 170 (≈ 77.9 µg/mL) | 87.8 (≈ 40.3 µg/mL) | < 2.67 | 341 (≈ 157 µg/mL) | 170 (≈ 77.9 µg/mL) | 170 (≈ 77.9 µg/mL) | 4.33 | 4.86 | 170 (≈ 77.9 µg/mL) | 4.87 | 4.59 | 341 (≈ 157 µg/mL) | 1360 (≈ 625 µg/mL) | 42.4 (≈ 19.5 µg/mL) | 170 (≈ 77.9 µg/mL) | 42.4 (≈ 19.5 µg/mL) | < 3.70 | Activity (HeLa [4]): Active; Activity (HeLa [5]): Active |
| CC1=CCC[C@H]2[C@](C)(CC3=CC(=O)C(N[C@@H](CC(C)C)C(=O)O)=CC3=O)[C@@H](C)CC[C@]12C |  |  |  |  |  |  |  |  |  |  |  |  |  |  |  |  |  |  |  |  | pIC50 (MRC5 [14]): < 4.00 |

From ChEMBL document CHEMBL3627646, “Synthesis and biological activity of amino acid derivatives of avarone and its model compound” (Bioorg Med Chem, 2015)
